The values below come from ChEMBL document CHEMBL1138678, “Concise synthesis and structure-activity relationships of combretastatin A-4 analogues, 1-aroylindoles and 3-aroylindoles, as novel classes of potent antitubulin agents” (J Med Chem, 2004).

One experiment relates to MCF7. Put plainly: Concentration required for the 50% inhibition of human breast cancer (MCF-7) cell line growth. In kind it is functional, cell-based.
The next experiment has as its system MKN-45. The experiment is described as follows: Concentration required for the 50% inhibition of human stomach cancer (MKN45) cell line growth. In kind it is functional, cell-based.
A further experiment concerns NUGC-3. Put plainly: Concentration required for the 50% inhibition of human stomach cancer (NUGC3) cell line growth. In kind it is functional, cell-based.
Another experiment has as its system MES-SA. Put plainly: Concentration required for the 50% inhibition of human uterine cancer (MESSA) cell line growth. In kind it is functional, cell-based.
The next experiment relates to A549. The experiment is described as follows: Concentration required for the 50% inhibition of human lung caner (A549) cell line growth. In kind it is functional, cell-based.
The next experiment addresses Tubulin beta-1 chain (Homo sapiens, UniProt Q9H4B7). Put plainly: Inhibition of tubulin polymerization. The method, boiled down:
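MAP-rich tubulin at 2 mg/mL in 100 mM PIPES (pH 6.9), 2 mM MgCl2, 1 mM GTP, 2% (v/v) DMSO with compound. Turbidity read at 350 nm, 37 °C, every 30 s for 30 min. Area under curve scaled between untreated control (100%) and 10 μM colchicine (0%). IC50 by nonlinear regression, at least three experiments.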

Chain of Tubulin beta-1 chain (Q9H4B7 whole entry): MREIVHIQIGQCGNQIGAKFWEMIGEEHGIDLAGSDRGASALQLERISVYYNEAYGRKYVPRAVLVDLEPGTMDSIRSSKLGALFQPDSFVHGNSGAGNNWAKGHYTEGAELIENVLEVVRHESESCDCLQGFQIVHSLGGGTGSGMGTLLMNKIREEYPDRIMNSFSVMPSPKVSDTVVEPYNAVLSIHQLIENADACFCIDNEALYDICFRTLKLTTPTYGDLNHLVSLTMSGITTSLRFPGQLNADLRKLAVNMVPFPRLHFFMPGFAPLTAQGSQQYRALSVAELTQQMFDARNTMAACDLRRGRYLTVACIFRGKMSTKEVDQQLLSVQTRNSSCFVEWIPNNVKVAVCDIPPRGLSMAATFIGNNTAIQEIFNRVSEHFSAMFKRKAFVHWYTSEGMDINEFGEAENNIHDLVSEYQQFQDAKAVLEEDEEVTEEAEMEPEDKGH

For the compound `COc1ccc2c(ccn2C(=O)c2ccc3c(c2)OCO3)c1`, the IC50 with MCF7, in the experiment on MKN-45, with NUGC-3, in the experiment with MES-SA and in the experiment on A549 was above 10 µM throughout.

In the case of `COc1ccc2c(c1)cc(C)n2C(=O)c1cc(OC)c(OC)c(OC)c1`, half-maximal inhibition at Tubulin beta-1 chain (IC50) required 3.31 µM.

In the case of `COc1ccc2[nH]cc(C(=O)c3cc(OC)c(OC)c(OC)c3)c2c1`, the IC50 in the experiment with MCF7 turned out to be 0.639 µM; in the experiment with MKN-45, 0.326 µM; in the experiment on NUGC-3 it was 0.36 µM; with MES-SA it was 0.884 µM; in the experiment with A549, 0.614 µM.

On to `COc1cc(C(=O)c2c[nH]c3cccc(OC)c23)cc(OC)c1OC`, for which the half-maximal inhibitory concentration (IC50) in the experiment with MCF7 is 9.06 µM; in the experiment on MKN-45, 0.487 µM; with NUGC-3 it was 3.36 µM; with MES-SA, 9.39 µM; in the experiment with A549, 6.5 µM.

For `COc1cc(OC)cc(C(=O)c2c[nH]c3cc(OC)ccc23)c1`, the IC50 against Tubulin beta-1 chain was 2.69 µM.

With `COc1ccc2c(C(=O)c3cc(OC)c(OC)c(OC)c3)c(C)[nH]c2c1`, the IC50 against Tubulin beta-1 chain came out at 0.9 µM.

For the compound `COc1ccc2c(ccn2C(=O)c2cc(OC)c(OC)c(OC)c2)c1`, 3.76 µM corresponded to half-maximal inhibition at Tubulin beta-1 chain (IC50). Against the preceding compound, the IC50 is about 4.2-fold higher.

Turning to `COc1ccc2c(C(=O)c3cc(OC)c(OC)c(OC)c3)c[nH]c2c1`, the IC50 with MCF7 was 0.007 µM; with MKN-45, 0.004 µM; with NUGC-3, 0.001 µM; in the experiment on MES-SA, 0.004 µM; in the experiment on A549 it was 0.023 µM; at Tubulin beta-1 chain, 2.18 µM.

`COc1ccc(/C=C\c2cc(OC)c(OC)c(OC)c2)cc1O` [COMBRETASTATIN A4]: the IC50 in the experiment with MCF7 is 0.008 µM; in the experiment on MKN-45 it was 0.082 µM; with NUGC-3, above 10 µM; in the experiment with MES-SA, 0.013 µM; with A549, 0.117 µM.

Broadly, the IC50 is the concentration that gives 50% inhibition. A higher IC50 goes with weaker potency.
